Test results from ChEMBL document CHEMBL4138228, “Substituted carbamothioic amine-1-carbothioic thioanhydrides as novel trichomonicidal fungicides: Design, synthesis, and biology” (Eur J Med Chem, 2018).
≈ marks a conversion by molar mass, not a printed value. Calls of active or inactive are those of the source. The calls are words filed in the database; no cut-off is given here.

Assays:
Trichomonas vaginalis [1] = experiment: Antitrichomonas activity against metronidazole-susceptible Trichomonas vaginalis assessed as decrease in cell viability after 48 hrs by trypan blue exclusion method; type: functional
Trichomonas vaginalis [2] = experiment: Potency index, ratio of metronidazole MIC to test compound MIC for metronidazole-susceptible Trichomonas vaginalis; type: functional
HeLa = experiment: Cytotoxicity against human HeLa cells after 24 hrs by MTT assay; type: cell-based
Plasmodium falciparum [3] = experiment: Antimalarial activity against chloroquine-sensitive Plasmodium falciparum 3D7 infecetd in RBC after 72 hrs by SYBR Green dye-based fluorescence assay; type: functional, organism-based; details: 3D7, Erythrocyte
Candida albicans [4] = experiment: Antifungal activity against Candida albicans MTCC 183 after 48 hrs by broth microdilution method; type: functional; details: MTCC 183, 48 h
Procedure, shortened: (§1)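 Broth microdilution per NCCLS guidelines in MOPS-buffered RPMI 1640; starting inoculum 1-5 x 10^3 CFU/mL; plates incubated at 35 °C; MIC recorded after 48 h; fluconazole as reference; experiments repeated three times.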

Candida albicans [5] = experiment: Antifungal activity against Candida albicans ATCC 66027 after 48 hrs by broth microdilution method; type: functional; details: ATCC 66027, 48 h; procedure, shortened: as §1
Trichomonas vaginalis [6] = experiment: Antitrichomonas activity against metronidazole-susceptible Trichomonas vaginalis infected in mouse assessed as growth of abscess at 50 mg/kg, po administered for 7 days measured on day 7 post last dose (reference value: 96.5 mm'2); type: functional
Rattus norvegicus [7] = experiment: Clearance in Sprague-Dawley rat at 50 mg/kg, po measured up to 24 hrs by LC-MS/MS analysis; type: ADME, organism-based; details: in vivo
Procedure, shortened: (§2)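 Male rats fasted 12-16 h before dosing (n = 4 per time point). Each received a single 50 mg/kg oral dose as a 12.5 mg/mL suspension in 1% w/v gum acacia in water, given by feeding needle. Serum was sampled up to 24 h, cleaned up by protein precipitation and assayed by LC-MS/MS (MRM, phenacetin internal standard, linear 1-200 ng/mL). Parameters were derived by non-compartmental analysis.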

Nakaseomyces glabratus = experiment: Antifungal activity against Candida glabrata ATCC 2001 after 48 hrs by broth microdilution method; type: functional; details: ATCC 2001, 48 h; procedure, shortened: as §1
Plasmodium falciparum [8] = experiment: Antimalarial activity against chloroquine-resistant Plasmodium falciparum K1 infecetd in RBC after 72 hrs by SYBR Green dye-based fluorescence assay; type: functional, organism-based; details: K1, Erythrocyte
Candida albicans [9] = experiment: Antifungal activity against Candida albicans ATCC 10231 after 48 hrs by broth microdilution method; type: functional; details: ATCC 10231, 48 h; procedure, shortened: as §1
Trichomonas vaginalis [10] = experiment: Potency index, ratio of metronidazole MIC to test compound MIC for metronidazole-resistant Trichomonas vaginalis CDC085 ATCC 50143; type: functional
Trichomonas vaginalis [11] = experiment: Antitrichomonas activity against metronidazole-resistant Trichomonas vaginalis CDC085 ATCC 50143 assessed as decrease in cell viability after 48 hrs by trypan blue exclusion method; type: functional; details: CDC085 ATCC 50143, 48 h
[12] = Tmax in Sprague-Dawley rat at 50 mg/kg, po measured up to 24 hrs by LC-MS/MS analysis; type: ADME, organism-based; details: in vivo; procedure, shortened: as §2
Trichomonas vaginalis [13] = experiment: Selectivity ratio of MIC for metronidazole-resistant Trichomonas vaginalis CDC085 ATCC 50143 to MIC for metronidazole-susceptible Trichomonas vaginalis; type: functional
[14] = tested on: Trichophyton mentagrophytes; experiment: Antifungal activity against Trichophyton mentagrophytes after 48 hrs by broth microdilution method; type: functional; procedure, shortened: as §1
Rattus norvegicus [15] = experiment: Volume of distribution at steady state in Sprague-Dawley rat at 50 mg/kg, po measured up to 24 hrs by LC-MS/MS analysis; type: ADME, organism-based; details: in vivo; procedure, shortened: as §2
Candida albicans [16] = experiment: Antifungal activity against Candida albicans patient isolate after 48 hrs by broth microdilution method; type: functional; procedure, shortened: as §1
Sporothrix schenckii = experiment: Antifungal activity against Sporothrix schenckii after 48 hrs by broth microdilution method; type: functional; procedure, shortened: as §1
[17] = Cmax in Sprague-Dawley rat at 50 mg/kg, po measured up to 24 hrs by LC-MS/MS analysis; type: ADME, organism-based; design: dose 50 mg/kg, route oral; details: in vivo; procedure, shortened: as §2
[18] = Selectivity index, ratio of IC50 for human HeLa cells to MIC for metronidazole-susceptible Trichomonas vaginalis; type: toxicity; details: read-out: Selectivity Index
Candida parapsilosis = experiment: Antifungal activity against Candida parapsilosis ATCC 22019 after 48 hrs by broth microdilution method; type: functional; details: Lodderomyces parapsilosis, ATCC 22019, 48 h; procedure, shortened: as §1
[19] = Selectivity index, ratio of IC50 for human HeLa cells to MIC for metronidazole-resistant Trichomonas vaginalis CDC085 ATCC 50143; type: toxicity; details: read-out: Selectivity Index
Trichomonas vaginalis [20] = experiment: Antitrichomonas activity against metronidazole-susceptible Trichomonas vaginalis infected in mouse assessed as growth of abscess at 100 mg/kg, po administered for 7 days measured on day 7 post last dose (reference value: 96.5 mm'2); type: functional
Rattus norvegicus [21] = experiment: AUClast in Sprague-Dawley rat at 50 mg/kg, po measured up to 24 hrs by LC-MS/MS analysis; type: ADME, organism-based; design: time < 24 hr, dose 50 mg/kg, route oral; details: in vivo; procedure, shortened: as §2
Trichomonas vaginalis [22] = experiment: Antitrichomonas activity against metronidazole-susceptible Trichomonas vaginalis infected in mouse assessed as growth of abscess at 50 to 100 mg/kg, po administered for […] post last dose (reference value: 96.55 mm'2); type: functional
Trichomonas vaginalis [23] = experiment: Inhibition of free sulfhydryl group in Trichomonas vaginalis at MIC after 24 hrs by mBBr dye-based fluorescence microscopic method
Procedure, shortened: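 Cells were pelleted (700 xg, 10 min, 4°C) and washed in PBS. They were then labelled in the dark with a fluorometric thiol detector prediluted 100x. Imaging used epifluorescence microscopy through a UV-1A filter, with the same exposure for all samples, and was assessed qualitatively.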

Cryptococcus neoformans = experiment: Antifungal activity against Cryptococcus neoformans after 48 hrs by broth microdilution method; type: functional; procedure, shortened: as §1
[24] = Elimination half life in Sprague-Dawley rat at 50 mg/kg, po measured up to 24 hrs by LC-MS/MS analysis; type: ADME, organism-based; details: in vivo, read-out: beta t1/2 (converted); procedure, shortened: as §2
Candida albicans [25] = experiment: Antifungal activity against Candida albicans ATCC 14053 after 48 hrs by broth microdilution method; type: functional; details: ATCC 14053, 48 h; procedure, shortened: as §1

CN(C)C(=S)SC(=S)N1CCN(c2ncccn2)CC1
MIC (Trichomonas vaginalis [1]): 4.77 µM (≈ 1.56 µg/mL)
Ratio (Trichomonas vaginalis [2]): 3.8
IC50 (HeLa): > 5000 µM
IC50 (Plasmodium falciparum [3]): 0.76 µM
MIC (Candida albicans [4]): 76.5 µM (≈ 25 µg/mL)
MIC (Candida albicans [5]): 38.2 µM (≈ 12.5 µg/mL)
Activity (Trichomonas vaginalis [6]): 1.57 mm2
CL (Rattus norvegicus [7]): 81.7 mL/min/kg
MIC (Nakaseomyces glabratus): 153 µM (≈ 50.1 µg/mL)
IC50 (Plasmodium falciparum [8]): 1.85 µM
MIC (Candida albicans [9]): 153 µM (≈ 50.1 µg/mL)
Ratio (Trichomonas vaginalis [10]): 9.5
MIC (Trichomonas vaginalis [11]): 38.2 µM (≈ 12.5 µg/mL)
Tmax [12]: 2 h
selectivity ratio (Trichomonas vaginalis [13]): 8
MIC [14]: 153 µM (≈ 50.1 µg/mL)
Vdss (Rattus norvegicus [15]): 12.6 L/kg
MIC (Candida albicans [16]): 153 µM (≈ 50.1 µg/mL)
MIC (Sporothrix schenckii): 153 µM (≈ 50.1 µg/mL)
Cmax [17]: 47.1 ng/mL
selectivity ratio [18]: 1050
MIC (Candida parapsilosis): 153 µM (≈ 50.1 µg/mL)
selectivity ratio [19]: 131
Activity (Trichomonas vaginalis [20]): 0.79 mm2
AUClast (Rattus norvegicus [21]): 140.5 ng·h/mL
Activity (Trichomonas vaginalis [22]): 1 - 2.5 mm2
inhibition (Trichomonas vaginalis [23]): Active
MIC (Cryptococcus neoformans): 153 µM (≈ 50.1 µg/mL)
half-life [24]: 2.6 h
MIC (Candida albicans [25]): 153 µM (≈ 50.1 µg/mL)

CN(C)C(=S)SC(=S)N1CCN(C(=O)OC(C)(C)C)CC1
MIC (Trichomonas vaginalis [1]): 17.9 µM (≈ 6.24 µg/mL)
Ratio (Trichomonas vaginalis [2]): 1 - 3.8
IC50 (HeLa): 1310 µM
IC50 (Plasmodium falciparum [3]): 0.78 µM
MIC (Candida albicans [4]): 143 µM (≈ 49.9 µg/mL)
MIC (Candida albicans [5]): 71.4 µM (≈ 25 µg/mL)
MIC (Nakaseomyces glabratus): 143 µM (≈ 49.9 µg/mL)
IC50 (Plasmodium falciparum [8]): 1.74 µM
MIC (Candida albicans [9]): 143 µM (≈ 49.9 µg/mL)
Ratio (Trichomonas vaginalis [10]): 1.3 - 9.5
MIC (Trichomonas vaginalis [11]): 71.4 µM (≈ 25 µg/mL)
MIC [14]: 143 µM (≈ 49.9 µg/mL)
MIC (Candida albicans [16]): 143 µM (≈ 49.9 µg/mL)
MIC (Sporothrix schenckii): 143 µM (≈ 49.9 µg/mL)
selectivity ratio [18]: 73
MIC (Candida parapsilosis): 143 µM (≈ 49.9 µg/mL)
selectivity ratio [19]: 18
MIC (Cryptococcus neoformans): 143 µM (≈ 49.9 µg/mL)
MIC (Candida albicans [25]): 143 µM (≈ 49.9 µg/mL)

Cc1ncc([N+](=O)[O-])n1CCO [METRONIDAZOLE]
MIC (Trichomonas vaginalis [1]): 18.2 µM (≈ 3.12 µg/mL)
IC50 (HeLa): > 5000 µM
Activity (Trichomonas vaginalis [6]): 2.35 mm2
MIC (Trichomonas vaginalis [11]): 365 µM (≈ 62.6 µg/mL)
selectivity ratio [18]: > 277
selectivity ratio [19]: > 13

CN(C)C(=S)SC(=S)N1CCN(C(=S)Nc2ccccc2)CC1
MIC (Trichomonas vaginalis [1]): 8.1 µM (≈ 3.12 µg/mL)
Ratio (Trichomonas vaginalis [2]): 2.2
IC50 (HeLa): > 5000 µM
IC50 (Plasmodium falciparum [3]): 0.72 µM
MIC (Candida albicans [4]): > 130 µM
MIC (Candida albicans [5]): > 130 µM
MIC (Nakaseomyces glabratus): > 130 µM
IC50 (Plasmodium falciparum [8]): 1.66 µM
MIC (Candida albicans [9]): > 130 µM
Ratio (Trichomonas vaginalis [10]): 11.4
MIC (Trichomonas vaginalis [11]): 32.5 µM (≈ 12.5 µg/mL)
MIC [14]: 130 µM (≈ 50 µg/mL)
MIC (Candida albicans [16]): > 130 µM
MIC (Sporothrix schenckii): 130 µM (≈ 50 µg/mL)
selectivity ratio [18]: > 617
MIC (Candida parapsilosis): > 130 µM
selectivity ratio [19]: > 154
MIC (Cryptococcus neoformans): > 130 µM
MIC (Candida albicans [25]): > 130 µM

CN(C)C(=S)SC(=S)N1CCN(C(=O)c2ccco2)CC1
MIC (Trichomonas vaginalis [1]): 18.2 µM (≈ 6.26 µg/mL)
Ratio (Trichomonas vaginalis [2]): 1 - 3.8
IC50 (HeLa): 2380 µM
IC50 (Plasmodium falciparum [3]): 0.79 µM
MIC (Candida albicans [4]): 72.9 µM (≈ 25 µg/mL)
MIC (Candida albicans [5]): 72.9 µM (≈ 25 µg/mL)
MIC (Nakaseomyces glabratus): 146 µM (≈ 50.1 µg/mL)
IC50 (Plasmodium falciparum [8]): 1.76 µM
MIC (Candida albicans [9]): 146 µM (≈ 50.1 µg/mL)
Ratio (Trichomonas vaginalis [10]): 1.3 - 9.5
MIC (Trichomonas vaginalis [11]): 146 µM (≈ 50.1 µg/mL)
MIC [14]: 72.9 µM (≈ 25 µg/mL)
MIC (Candida albicans [16]): 146 µM (≈ 50.1 µg/mL)
MIC (Sporothrix schenckii): 72.9 µM (≈ 25 µg/mL)
selectivity ratio [18]: 130
MIC (Candida parapsilosis): 146 µM (≈ 50.1 µg/mL)
selectivity ratio [19]: 16
MIC (Cryptococcus neoformans): 146 µM (≈ 50.1 µg/mL)
MIC (Candida albicans [25]): 146 µM (≈ 50.1 µg/mL)
